What was measured:
[1] = tested on: Neutrophil; experiment: Anti-inflammatory activity in human neutrophils assessed as inhibition of fMLP/CB-induced superoxide anion production by measuring reduction of ferricytochrome c at 10 uM pretreated for 5 mins followed by fMLP/CB addition measured after 10 mins by spectrophotometric method relative to control; type: functional
Method in brief: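 Donor neutrophils (healthy, 20−35 y) held 2 min at 37 °C in 0.5 mg/mL ferricytochrome c with 1 mM Ca2+, then 5 min with compound, then fMLP 100 nM/cytochalasin B 1 μg/mL for 10 min. Continuous 550 nm read with stirring. SOD-inhibitable (100 U/mL) difference converted using ε = 21.1/mM/10 mm. Inhibition % at 10 μM, mean ± SEM (n = 3, 4).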

[2] = tested on: Neutrophil; experiment: Anti-inflammatory activity in human neutrophils assessed as inhibition of fMLP/CB-induced elastase release at 10 uM using MeO-Suc-Ala-Ala-Pro-Val-p-nitroanilide as a substrate pretreated for 5 mins followed by fMLP/CB addition relative to control; type: functional
Method in brief: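 Neutrophils from healthy donors aged 20−35 (venipuncture), equilibrated at 37 °C for 2 min with 100 μM MeO-Suc-Ala-Ala-Pro-Val-p-nitroanilide, then exposed to compound 5 min. Stimulus: 100 nM fMLP plus 0.5 μg/mL cytochalasin B. Elastase release followed continuously at 405 nm. Percent inhibition at 10 μM versus control, mean ± SEM (n = 3, 4).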

Structure (SMILES) | inhibition at 10 µM [1] | inhibition at 10 µM [2]
CC1=CC(=O)[C@@H]2[C@@H](C1)[C@]13CO[C@@]4(C1=O)N1C[C@H]5C[C@H](C)C[C@]1(CC[C@@]4(C)[C@]1(COC(=O)C1)[C@H]3C(=O)[C@@H]2C)O5 | 7% | 27%
CC1=CC(=O)[C@@H]2[C@@H](C1)C13C=C4N5C[C@H]6C[C@H](C)C[C@]5(CC[C@@]4(C)[C@]4(COC(=O)C4)[C@H]1[C@@](O)(OC3)[C@@H]2C)O6 | 17% | 17%
O=c1cc(N2CCOCC2)oc2c(-c3ccccc3)cccc12 [LY-294002] | 99% | 73%
CC1=CC(=O)[C@@H]2[C@@H](C1)C13C=C4N5C[C@H]6C[C@H](C)[C@@H](I)[C@]5(CC[C@@]4(C)[C@]4(COC(=O)C4)[C@H]1[C@@](O)(OC3)[C@@H]2C)O6 | 24% | 43%
CC1=CC(=O)[C@@H]2[C@@H](C1)C13C=C4N5C[C@@H]6O[C@@]5(CC[C@@]4(C)[C@]4(COC(=O)C4)[C@H]1[C@@](O)(OC3)[C@@H]2C)C[C@@H](C)[C@@H]6O | 14% | 25%
CC1=CC(=O)[C@@H]2[C@@H](C1)[C@]1(C)C=C3N4C[C@H]5C[C@H](C)C[C@]4(CC[C@@]3(C)[C@]3(COC(=O)C3)[C@H]1C(=O)[C@@H]2C)O5 | 18% | 30%
CC1=CC(=O)[C@H]2[C@@H](C1)[C@]13CO[C@@]4([C@H]1O)N1C[C@H]5C[C@H](C)C[C@]1(CC[C@@]4(C)[C@]1(COC(=O)C1)[C@H]3C(=O)[C@@H]2C)O5 | 15% | 13%
CC1=CC(=O)[C@@H]2[C@@H](C1)[C@]13CO[C@@]4(C1=O)N1C[C@H]5C[C@H](C)C[C@@]1(O5)[C@@H](O)C[C@@]4(C)[C@]1(COC(=O)C1)[C@H]3C(=O)[C@@H]2C | 13% | 15%
CC1=CC(=O)[C@@H]2[C@@H](C1)[C@]13CO[C@@]4([C@H]1Cl)N1C[C@H]5C[C@H](C)C[C@]1(CC[C@@]4(C)[C@]1(COC(=O)C1)[C@H]3C(=O)[C@@H]2C)O5 | 23% | 25%
CC1=CC(=O)[C@@H]2[C@@H](C1)[C@]13CO[C@@]4([C@H]1O)N1C[C@H]5C[C@H](C)C[C@@]1(O5)[C@@H](O)C[C@@]4(C)[C@]1(COC(=O)C1)[C@H]3C(=O)[C@@H]2C | 11% | 27%
CC1=CC(=O)[C@H]2[C@@H](C1)[C@]13CO[C@@]4(C1=O)N1C[C@H]5C[C@H](C)C[C@]1(CC[C@@]4(C)[C@]1(COC(=O)C1)[C@H]3C(=O)[C@@H]2C)O5 | 14% | 23%
CC1=CC(=O)[C@@H]2[C@@H](C1)[C@]13CO[C@@]4([C@H]1O)N1C[C@H]5C[C@H](C)C[C@]1(CC[C@@]4(C)[C@]1(COC(=O)C1)[C@H]3C(=O)[C@@H]2C)O5 | 9% | 6%
CO[C@@H]1[C@@H](C)C[C@@H]2CN3[C@@]1(CC[C@@]1(C)[C@]4(COC(=O)C4)[C@H]4C(=O)[C@H](C)[C@@H]5C(=O)C=C(C)C[C@H]5[C@@]45CO[C@@]31C5=O)O2 | 20% | 33%

From ChEMBL document CHEMBL4041502, “Zoanthamine-Type Alkaloids from the Zoanthid Zoanthus kuroshio Collected in Taiwan and Their Effects on Inflammation” (2016)
